Shown are actives, neighbours in structure and some others; about 11% of the full set was active somewhere.
Diaphorase act – activates diaphorase or chemically reduces, flagging diaphorase assay artifacts | Diaphorase/resazurin coupled assay, resorufin fluorescence, 16 min; stronger effect = higher value; 1 = vehicle wells, 0 = NADH-free wells | activation factor at 20 µM | 190,000 tested, 0.005% active | AID 1229;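 active means diaphorase activity raised at least twofold by the compound at 20 µM; inactive means activation factor below 2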
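Material: Clostridium kluyveri diaphorase, purified enzyme; Quantity: enzyme 0.07 U/mL final; Medium: HEPES pH 7.4 buffer with MgCl2 and Tween 20; Dosing: single compound dose of 20 µM, 1% DMSO final; Schedule: 16 min reaction at room temperature; Measured by: red resorufin fluorescence at 544/590 nm excitation/emission.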
Diaph inh CS – inhibits diaphorase or chemically oxidizes, flagging diaphorase assay artifacts; diaphorase resazurin-to-resorufin fluorescence, NADH, 16 min; bacterial (C. kluyveri) enzyme, not human; inhibition, % at 20 µM; 190,000 tested, 0.69% active; AID 1217;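 active means primary screen inhibition at 20 µM above a set limit, cut at about 50% in these data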;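 further: plate controls were DMSO with full reaction for no effect and wells lacking NADH for full effect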
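System: Bacterial diaphorase enzyme (C. kluyveri) | Incubation: 16-min room-temperature incubation before reading | Benchmarks: No-NADH positive control and DMSO neutral control | Measured by: Resorufin fluorescence 544/590 nm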
WT yeast gro inh – growth inhibition of WT yeast, mitochondrial fusion screen; mitochondrial fusion phenotypic screen, WT strain; inhibition, % at 10 µM; 190,000 tested, 2.1% active; in the data active means inhibition above about 58%; tested in S. cerevisiae
G6PDH counter – inhibits Leuconostoc G6PDH, flagging false hits in G6PDH-based assays; Purified L. mesenteroides G6PDH, diaphorase/resazurin coupled fluorescence, 45 min; inhibition, % at 5 µM; 200,000 tested, 0.12% active
L major viab – inhibitors of Leishmania major promastigote growth; AID 1063; inhibition, % at 10 µM; 200,000 tested, 9% active; Leishmania major promastigotes, resazurin fluorescence viability;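 further: promastigotes grown with compound for 44 hours at 28 °C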
An asterisk follows results filed as active; · = no result given. Unless noted, no stated cut-off is given here; in the data, active means inhibition above about 50%; inactive means the rest.

SMILES	Diaphorase act	Diaph inh CS	WT yeast gro inh	G6PDH counter	L major viab
CN(N)c1ccc2c(C(F)(F)F)cc(C(F)(F)F)nc2n1	1.1	-10.7	21.4	-0.7	1.6
Cc1c(F)cccc1NS(=O)(=O)c1ccc2c(c1)c(=O)n(C)c(=O)n2C	1	0.6	-7.3	-1.9	14.0
CCOc1ccc(C2CC(c3cccc(Cl)c3)n3nc(N)nc3N2)cc1 (configuration not stated)	0.9	8.9	4.9	-12.2	67.0*
Cc1cccc(/C(N)=N/OC(=O)N2c3ccccc3Sc3ccccc32)c1	0.6	36.1	66.7*	5.3	70.9*
Cc1ccc(C(CC(=O)c2ccc(Cl)cc2)C(=O)O)cc1 (configuration not stated)	1	4.1	-12.8	2.2	0.5
Cc1c(NC(=O)OCCNC(=O)COc2c(Cl)cccc2Cl)sc(=S)n1C	1	2.4	3.9	2.4	0.7
NC(=S)N/N=C/c1ccc(C(F)(F)F)cc1	0.9	10.9	32.7	1.6	69.5*
C=CCc1ccccc1OCCn1ccnc1	0.9	9.4	11.3	-17.4	0.8
O=C(Cc1ccccc1)N/N=C/c1ccc([N+](=O)[O-])s1	1	-2.5	21.1	8.7	100.6*
CC(=O)Nc1cccc(NC(=O)c2sc3ncn(CC(=O)N4CCCCC4)c(=O)c3c2C)c1	0.9	11.6	8.1	-7.8	0.4
CC1CC(C)CN(CCOc2ccc(Cl)cc2Cl)C1 (configuration not stated)	0.9	12.0	57.8	1.1	96.9*
CC(=O)Oc1ccc(N(C(C)=O)S(=O)(=O)c2cccs2)c2ccccc12	0.9	10.1	3.1	16.8	99.7*
CCOc1cc(CNC(C)C)c(Cl)cc1OCC(=O)NCCc1ccccc1	0.9	8.7	-34.1	0.7	98.7*
CC1(C)CC(=O)C(C=NCC2CCN(C(=O)Cc3ccccc3)CC2)=C(O)C1	0.9	11.6	-4.2	15.4	-2.6
O=C(O)CC(NC(=O)C(c1ccccc1)c1ccccc1)c1ccc(F)cc1 (configuration not stated)	0.9	12.2	-6.8	2.4	-6.5
CCOC(=O)C(=O)/C(=C\N(C)C)c1onc(-c2c(F)cccc2Cl)c1C(=O)OC	0.9	6.6	-7.4	-7.1	-5.5
CCOc1ccccc1N(C)C(=O)c1nn(-c2ccc(OC)cc2OC)c(=O)c2ccccc12	0.9	8.0	-2.1	6.8	13.4
COC(=O)C1=C(N)Oc2cc(C)n(CCc3ccccc3)c(=O)c2C1c1cccnc1 (configuration not stated)	1	-0.8	11.3	3.5	98.4*
O=C(CN(C(=O)CNC(=O)c1ccco1)c1ccc2c(c1)OCCO2)NC1CCCC1	·	·	-11.1	0.7	-6.2
CNCCCCOc1ccccc1-c1ccccc1	0.9	7.4	-6.0	6.6	39.1
CCn1c(CNc2nc3ccccc3n2C(C)C)nc2ccccc21	0.9	12.6	0.7	14.6	99.8*
O=c1c2cn[nH]c2nc(SCc2c(F)cccc2F)n1-c1ccc(Cl)cc1	0.7	27.0	72.8*	-2.6	20.4
Oc1ccc(/C=N/N2CCN(C3c4ccccc4-c4ccccc43)CC2)c(O)c1	0.8	22.2	98.0*	14.4	-2.5
COc1cccc(-n2c(SCC(N)=O)nnc2-c2ccncc2)c1	0.9	7.0	2.4	19.2	-3.7
CCOc1ccccc1Nc1nc2ccccc2n1C(C)C	0.9	11.9	15.3	3.7	82.7*
O=C(O)CCC(=O)Nc1ccc(Sc2ccc([N+](=O)[O-])cc2)cc1	1	4.9	-18.9	22.3	50.5*
C/C(=N\NC(=O)c1cc(-c2ccc(C)s2)[nH]n1)c1ccco1	1	4.5	2.8	10.9	5.5
Cc1ccc(-n2nc(-c3ccco3)cc2C(=O)O)c(C)c1	0.8	25.0	7.7	4.8	-7.6
